According to PMC5198968 (Cancer Science, 2016):
“Also recorded” adds a separate entry of the source.

Experiments:
[1] = tested on: Japanese patients with advanced hepatocellular carcinoma; assay: Phase I dose escalation: dose-limiting toxicities and maximum tolerated dose; type: in vivo, human
Outline: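 Doses started at 150 mg b.i.d. (group I) or 100 mg b.i.d. (group II) and escalated to 200 mg, with 3–9 patients per level. DLTs were drug-related AEs in cycle 1: grade 4 neutropenia lasting ≥8 days, febrile neutropenia or thrombocytopenia, most non-hematological grade ≥3 events, or defined liver-enzyme or bilirubin rises. Escalation required DLT incidence <33.3% (0/3, 1/6, 2/9). Twelve patients were added at the MTD.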

[2] = tested on: patients with advanced solid tumors; conditions: phase I studies in advanced solid tumors; cited from earlier work
[3] = 200 mg b.i.d., expansion cohort

COC(=O)c1ccc2c(c1)NC(=O)/C2=C(\Nc1ccc(N(C)C(=O)CN2CCN(C)CC2)cc1)c1ccccc1 [nintedanib]
DLT of grade 3 diarrhea [1, 3]: one patient in group I | DLT of grade 3 drug-induced liver injury [1, 3]: one patient in each group | Patients who experienced a DLT ([1]; 200 mg b.i.d., including expansion cohort, of 19 patients): three | Maximum tolerated dose (MTD) ([1]; both groups (mild and moderate liver impairment), oral, 28-day cycles): 200 mg b.i.d. | DLT during the MTD period (cycle 1) ([1]; group I (150, 200 mg b.i.d.) and group II (100, 150, 200 mg b.i.d.), dose escalation): No dose‐limiting toxicities were reported; also recorded: No patient experienced a DLT | Primary DLT [2]: elevated liver enzymes
